Laboratory results published in ChEMBL document CHEMBL4038284, “Synthesis of novel quinoline-based 4,5-dihydro-1H-pyrazoles as potential anticancer, antifungal, antibacterial and antiprotozoal agents” (Eur J Med Chem, 2017).
≈ marks a conversion by molar mass, not a printed value.

What was measured:
[1] = system: Staphylococcus aureus; assay: Antibacterial activity against methicillin-resistant Staphylococcus aureus ATCC 43300 after 24 hrs by resazurin dye based microdilution assay; type: functional; conditions: ATCC 43300, 24 h
Outline: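 Broth microdilution in Mueller Hinton broth, inoculum 5 × 10^5 – 8 × 10^5. Compound stocks diluted in MHB with 5% DMSO and 0.1% Tween 80. Incubation 24 h at 35-37 °C. MIC is the lowest concentration with visible growth inhibition and/or by resazurin (1 mg/mL) read-out. Gentamicin as control. Run in duplicate, replicated at least three times.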

[2] = system: Klebsiella pneumoniae; assay: Antibacterial activity against ESBL positive Klebsiella pneumoniae ATCC 700603 after 24 hrs by resazurin dye based microdilution assay; type: functional; conditions: Klebsiella pneumoniae, 700603, 24 h
Outline: (§1)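 MIC taken as the lowest concentration giving visible inhibition and/or by resazurin (1 mg/mL). Gentamicin was the control. Run in duplicate, repeated at least three times.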

[3] = system: Cryptococcus neoformans; assay: Growth inhibition of Cryptococcus neoformans ATCC 32264 at 7.8 ug/ml incubated for 48 hrs under dark condition by broth microdilution method relative to control; type: functional; conditions: ATCC 32264, 48 h, read-out: GI
Outline: (§2)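 CLSI M27-A3 broth microdilution in RPMI-1640, DMSO ≤1%. Inoculum 1-5 × 10^3 CFU/mL. Incubated 48 h at 30 °C, dark. % inhibition = 100 − (OD405 test − sterility control)/(OD405 growth control − sterility control), with growth and sterility control wells. Triplicate.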

[4] = system: Pseudomonas aeruginosa; assay: Antibacterial activity against Pseudomonas aeruginosa ATCC 27853 after 24 hrs by resazurin dye based microdilution assay; type: functional; conditions: ATCC 27853, 24 h; outline: as §1
[5] = system: Candida albicans; assay: Growth inhibition of Candida albicans ATCC 10231 at 7.8 ug/ml incubated for 48 hrs under dark condition by broth microdilution method relative to control; type: functional; conditions: ATCC 10231, 48 h, read-out: GI; outline: as §2
[6] = system: Candida albicans; assay: Antifungal activity against Candida albicans ATCC 10231 incubated for 48 hrs under dark condition by broth microdilution method; type: functional; conditions: ATCC 10231, 48 h
Outline: (§3)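 CLSI M27-A3 broth microdilution in RPMI-1640, DMSO ≤1%, compounds at 250-0.98 µg/mL final. Inoculum 1-5 × 10^3 CFU/mL. Incubated 48 h at 30 °C in a moist dark chamber, read at OD405. MIC80 and MIC50 taken from % inhibition dose-response curves (mean ± SEM, triplicate). Amphotericin B was the positive control.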

[7] = system: Cryptococcus neoformans; assay: Growth inhibition of Cryptococcus neoformans ATCC 32264 at 3.4 ug/ml incubated for 48 hrs under dark condition by broth microdilution method relative to control; type: functional; conditions: ATCC 32264, 48 h, read-out: GI
[8] = system: Candida albicans; assay: Growth inhibition of Candida albicans ATCC 10231 at 3.4 ug/ml incubated for 48 hrs under dark condition by broth microdilution method relative to control; type: functional; conditions: ATCC 10231, 48 h, read-out: GI
[9] = system: Cryptococcus neoformans; assay: Growth inhibition of Cryptococcus neoformans ATCC 32264 at 125 ug/ml incubated for 48 hrs under dark condition by broth microdilution method relative to control; type: functional; conditions: ATCC 32264, 48 h, read-out: GI; outline: as §2
[10] = system: Cryptococcus neoformans; assay: Growth inhibition of Cryptococcus neoformans ATCC 32264 at 62.5 ug/ml incubated for 48 hrs under dark condition by broth microdilution method relative to control; type: functional; conditions: ATCC 32264, 48 h, read-out: GI; outline: as §2
[11] = system: Candida albicans; assay: Growth inhibition of Candida albicans ATCC 10231 at 125 ug/ml incubated for 48 hrs under dark condition by broth microdilution method relative to control; type: functional; conditions: ATCC 10231, 48 h, read-out: GI; outline: as §2
[12] = system: Candida albicans; assay: Growth inhibition of Candida albicans ATCC 10231 at 31.25 ug/ml incubated for 48 hrs under dark condition by broth microdilution method relative to control; type: functional; conditions: ATCC 10231, 48 h, read-out: GI; outline: as §2
[13] = system: Cryptococcus neoformans; assay: Antifungal activity against Cryptococcus neoformans ATCC 32264 incubated for 48 hrs under dark condition by broth microdilution method; type: functional; conditions: ATCC 32264, 48 h; outline: as §3
[14] = system: Plasmodium falciparum; assay: Antiplasmodial activity against chloroquine-sensitive Plasmodium falciparum 3D7 assessed as reduction in parasitic LDH activity after 48 hrs by Malstat reagent based […] method; type: functional; conditions: 3D7, 48 h
Outline: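 Unsynchronized P. falciparum 3D7 at 0.5% parasitemia and 1% hematocrit in RPMI with 3% Albumax II. Exposed to 100, 25, 6.25 and 1.56 µg/mL for 48 h at 37 °C under 90% N2/5% CO2/5% O2. After three freeze-thaw cycles, LDH measured with Malstat and NBT/PES, 1 h in the dark, read at 650 nm. IC50 by Probit; triplicate, ≥2 experiments.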

[15] = system: Candida albicans; assay: Growth inhibition of Candida albicans ATCC 10231 at 62.5 ug/ml incubated for 48 hrs under dark condition by broth microdilution method relative to control; type: functional; conditions: ATCC 10231, 48 h, read-out: GI; outline: as §2
[16] = system: Candida albicans; assay: Growth inhibition of Candida albicans ATCC 10231 at 250 ug/ml incubated for 48 hrs under dark condition by broth microdilution method relative to control; type: functional; conditions: ATCC 10231, 48 h, read-out: GI; outline: as §2
[17] = system: Staphylococcus aureus; assay: Antibacterial activity against vancomycin-intermediate Staphylococcus aureus after 24 hrs by resazurin dye based microdilution assay; type: functional; outline: as §1
[18] = system: Trypanosoma cruzi; assay: Antitrypanosomal activity against Trypanosoma cruzi Tulahuen intracellular amastigote harboring LacZ infected in human U937 cells after 72 hrs by CPRG/Nonidet reagent based spectrophotometric method; type: functional, cell-based; conditions: U-937, 72 h
Outline: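 U-937 cells at 2.5 × 10^5 cells/mL in RPMI-1640 with 10% serum and 0.1 µg/mL PMA were infected with β-galactosidase-transfected Tulahuen epimastigotes at 5 parasites per cell. Infected cells were exposed to 50, 12.5, 3.125 and 0.78 µg/mL for 72 h. CPRG (100 uM) and 0.1% Nonidet P-40 were added for 3 h, read at 570 nm. EC50 by Probit. Triplicate, at least two experiments; benznidazole as reference.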

[19] = system: Neisseria gonorrhoeae; assay: Antibacterial activity against beta lactamase positive Neisseria gonorrhoeae ATCC 31426 by oxidase test; type: functional
Outline: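 Agar dilution MIC on GC agar with 1% isovitalex containing increasing compound concentrations. Plates inoculated with about 1×10^4 CFU (5 µL). MIC is the lowest concentration that inhibited growth, with growth confirmed by oxidase test. Run in duplicate, repeated at least three times.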

[20] = system: Leishmania panamensis; assay: Antileshmanial activity against EpiR/GFP fused Leishmania panamensis MHOM/CO/87/UA140 intracellular amastigotes infected in human […] cells after 72 hrs by flow cytometric method; type: functional, cell-based; conditions: MHOM/CO/87/UA140, 72 h
Outline: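 PMA-treated U-937 cells (3 × 10^5 cells/mL) infected with stationary-phase GFP L. panamensis promastigotes (15:1), 3 h at 34 °C, then washed. After 24 h, compounds added at 50, 12.5, 3.125 and 0.78 µg/mL for 72 h at 37 °C. EC50 by Probit; triplicate, two experiments.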

[21] = system: Staphylococcus aureus; assay: Antibacterial activity against methicillin-sensitive Staphylococcus aureus ATCC 25923 after 24 hrs by resazurin dye based microdilution assay; type: functional; conditions: ATCC 25923, 24 h; outline: as §1
[22] = system: Cryptococcus neoformans; assay: Growth inhibition of Cryptococcus neoformans ATCC 32264 at 31.25 ug/ml incubated for 48 hrs under dark condition by broth microdilution method relative to control; type: functional; conditions: ATCC 32264, 48 h, read-out: GI; outline: as §2
[23] = system: Candida albicans; assay: Growth inhibition of Candida albicans ATCC 10231 at 15.62 ug/ml incubated for 48 hrs under dark condition by broth microdilution method relative to control; type: functional; conditions: ATCC 10231, 48 h, read-out: GI; outline: as §2
[24] = system: Klebsiella pneumoniae; assay: Antibacterial activity against carbapenemase positive Klebsiella pneumoniae BAA 1705 after 24 hrs by resazurin dye based microdilution assay; type: functional; conditions: BAA 1705, 24 h; outline: as §1
[25] = system: Cryptococcus neoformans; assay: Growth inhibition of Cryptococcus neoformans ATCC 32264 at 15.62 ug/ml incubated for 48 hrs under dark condition by broth microdilution method relative to control; type: functional; conditions: ATCC 32264, 48 h, read-out: GI; outline: as §2
[26] = system: U-937; assay: Cytotoxicity against human U937 cells after 72 hrs by MTT assay; type: cell-based; conditions: u-937, 72 h
Outline: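 Exponentially growing U-937 at 1 × 10^5 cells/mL in RPMI-1640 with 10% FBS were exposed to 200, 50, 12.5 and 3.125 µg/mL for 72 h at 37 °C, 5% CO2. MTT for 3 h, stopped with isopropanol/SDS, formazan read at 570 nm, blank-corrected. LC50 by Probit from % viability against untreated cells. Triplicate, at least two independent experiments.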

[27] = system: Cryptococcus neoformans; assay: Growth inhibition of Cryptococcus neoformans ATCC 32264 at 250 ug/ml incubated for 48 hrs under dark condition by broth microdilution method relative to control; type: functional; conditions: ATCC 32264, 48 h, read-out: GI; outline: as §2
[28] = system: Escherichia coli; assay: Antibacterial activity against Escherichia coli ATCC 25922 after 24 hrs by resazurin dye based microdilution assay; type: functional; conditions: ATCC 25922, 24 h; outline: as §1

Clc1ccc(N2N=C(c3ccc(Br)cc3)CC2c2cccc(Nc3ccnc4cc(Cl)ccc34)c2)cc1 (stereo not given)
MIC [1]: > 1000 µg/mL
MIC [2]: > 1000 µg/mL
inhibition of growth at 7.8 µg/mL [3]: 0%
MIC [4]: > 1000 µg/mL
inhibition of growth at 7.8 µg/mL [5]: 6.28%
MIC50 [6]: ≥ 250 µg/mL
MIC80 [6]: ≥ 250 µg/mL
inhibition of growth at 3.4 µg/mL [7]: 0%
inhibition of growth at 3.4 µg/mL [8]: 3.47%
inhibition of growth at 125 µg/mL [9]: 23%
inhibition of growth at 62.5 µg/mL [10]: 17.8%
inhibition of growth at 125 µg/mL [11]: 23.4%
inhibition of growth at 31.25 µg/mL [12]: 7.39%
MIC50 [13]: ≥ 250 µg/mL
MIC80 [13]: ≥ 250 µg/mL
EC50 [14]: 10.3 µg/mL (≈ 17.4 µM)
inhibition of growth at 62.5 µg/mL [15]: 13.7%
inhibition of growth at 250 µg/mL [16]: 39.6%
MIC [17]: > 1000 µg/mL
EC50 [18]: 29.5 µg/mL (≈ 50.1 µM)
MIC [19]: > 1000 µg/mL
EC50 [20]: 16 µg/mL (≈ 27.2 µM)
MIC [21]: > 1000 µg/mL
inhibition of growth at 31.25 µg/mL [22]: 17%
inhibition of growth at 15.62 µg/mL [23]: 6.77%
MIC [24]: > 1000 µg/mL
inhibition of growth at 15.62 µg/mL [25]: 0.14%
LC50 [26]: 35.7 µg/mL (≈ 60.7 µM)
inhibition of growth at 250 µg/mL [27]: 27.5%
MIC [28]: > 1000 µg/mL
